KCNK9 inh – human KCNK9 channel inhibition; HEK293 KCNK9, FluxOR thallium flux fluorescence; hits give low values; 310,000 tested, 1.2% active; B-score at 10 µM;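 active = ratio B-score over 3 SD below the library mean, with starting fluorescence within 5 SD of its mean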;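 also: negative B-score means less thallium flux so channel inhibition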
Target sequence (Q9NPC2 whole entry, looked up): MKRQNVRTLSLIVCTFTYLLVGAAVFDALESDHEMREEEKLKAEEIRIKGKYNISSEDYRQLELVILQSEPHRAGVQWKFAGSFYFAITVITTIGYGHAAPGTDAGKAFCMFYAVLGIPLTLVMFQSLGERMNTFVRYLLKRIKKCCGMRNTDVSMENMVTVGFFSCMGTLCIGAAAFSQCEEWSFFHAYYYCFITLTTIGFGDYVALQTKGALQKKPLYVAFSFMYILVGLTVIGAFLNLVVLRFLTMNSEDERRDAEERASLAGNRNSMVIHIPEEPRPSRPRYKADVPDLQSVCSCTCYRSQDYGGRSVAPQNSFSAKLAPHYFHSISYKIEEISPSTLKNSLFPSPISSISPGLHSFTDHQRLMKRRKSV
Cl transport mod – modulates chloride dependent transport by human KCC2; Q9H2X9; KCC2 cells, thallium flux FluoZin-2 fluorescence; B-score of Tl+ flux slope (higher = more flux/activation; lower = inhibition) at 10 µM; 190,000 tested, 2.2% active;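 active = thallium flux slope and its plate-corrected score both differing from the plate sample mean at a set confidence after two filtering rounds, in either direction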;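 also: slope of fluorescence scaled to starting intensity during 10 to 20 s after thallium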
KCNQ1 act – human KCNQ1 channel potentiation or activation | P51787 | CHO-K1 KCNQ1, thallium flux FluxOR fluorescence; hits give high values | B-score at 10 µM | 310,000 tested, 0.35% active | AID 2648;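 active = fluorescence ratio B-score, a plate-corrected score, at least three library SD, with initial intensity B-score within 5 SD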
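Test system: CHO-K1 cells stably expressing KCNQ1 / Medium: assay buffer / Also added: depolarizing K+/Tl+ stimulus, K2SO4 and Tl2SO4 each 12.5 mM in 5x stock / Incubation: 90 min dye loading and 20 min compound exposure, both at room temperature / Signal: thallium influx via FluxOR fluorescence, kinetic imaging / Evaluation: B score of baseline-normalized fluorescence ratio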
KCNK3 inh – human KCNK3 channel inhibition, primary screen. O14649. CHO-KCNK3 thallium flux, FluxOR fluorescence; hits give low values. B-score at 10 µM. 340,000 tested, 0.84% active. AID 602410;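 active = B-score under library mean minus 4 SD, starting fluorescence ratio at most library mean plus 5 SD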;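 also: more negative B-score means stronger inhibition of thallium flux through KCNK3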
Target sequence (O14649 whole entry, looked up): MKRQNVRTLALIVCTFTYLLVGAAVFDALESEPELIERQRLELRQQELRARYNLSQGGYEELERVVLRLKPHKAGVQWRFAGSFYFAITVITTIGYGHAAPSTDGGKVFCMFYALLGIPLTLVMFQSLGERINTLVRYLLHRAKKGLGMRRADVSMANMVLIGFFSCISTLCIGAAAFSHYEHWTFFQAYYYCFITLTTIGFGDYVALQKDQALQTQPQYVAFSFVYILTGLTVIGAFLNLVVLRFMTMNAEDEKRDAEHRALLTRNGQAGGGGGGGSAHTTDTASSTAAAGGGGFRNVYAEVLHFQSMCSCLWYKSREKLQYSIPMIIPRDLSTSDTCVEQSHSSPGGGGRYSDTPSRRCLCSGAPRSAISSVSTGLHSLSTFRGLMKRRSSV
KCNQ1 block – blocks the human KCNQ1 potassium channel. CHO-K1 KCNQ1, FluxOR thallium flux fluorescence; hits give high values. P51787. B-score at 10 µM. 310,000 tested, 1.3% active;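 active = compounds whose thallium flux B-score, printed positive for inhibition, exceeds three library SD while starting fluorescence stays within three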;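 also: channel opened by potassium depolarization with thallium stimulus after 20 min compound exposure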
hERG protect – hERG (human) protection from proarrhythmic block; Q12809; CHO-hERG, FluxOR thallium flux, dofetilide IC70 present; activation (rescue from dofetilide block), less the hit threshold, % at 10 µM; 310,000 tested, 0.51% active;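 active = activation above the mean of controls blocked by dofetilide plus 5 SD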;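 also: thallium influx through hERG after potassium depolarization seen as dye fluorescence rise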
KCNK3 confirm – confirmation of human KCNK3 two-pore domain potassium channel inhibitors; ratio percent of control, % at 10 µM; shares compounds with KCNK3 inh; CHO-KCNK3 thallium flux, FluxOR fluorescence; 0% buffer, 100% carvedilol maximal block; 2,400 tested, 99% active;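 active = ratio percent of control, averaged over triplicates, above buffer control mean plus 5 SD, cut at about 64% in these data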;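 also: ratio is the fluorescence rise from min to max over baseline after thallium stimulus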
KCNK3 uninduced – counter-screen for KCNK3 inhibitors: effect in non-induced cells. shares compounds with KCNK3 inh. non-induced KCNK3 parental cells, FluxOR thallium flux; hits give low values. thallium flux ratio (lower = more inhibition) at 10 µM. 2,400 tested, 40% active;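 active = thallium flux ratio, averaged over three wells, more than 5 SD below the buffer control mean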;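 also: host cells are CHO cells without KCNK3 induction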
Large screens that a line does not name were inactive (follow-up assays come after a bar, where shown). In the library only some 4.1% were active in any assay of this set; here they are far more common.

O=C(CN1C(=O)/C(=C/c2ccc(F)cc2)SC1=S)N1CCN(CCc2ccccn2)CC1	none (no result: Cl transport mod)
CCOC(=O)c1c(C)n(-c2ccc(C)cc2)c2ccc(OCC(O)CNCCCO)cc12 (stereo not drawn)	none
Oc1ccc(Br)cc1-c1nc2cnccn2c1NC1CCCC1	KCNK3 inh -8.8 | KCNK3 confirm 131 | KCNK3 uninduced inactive
O=C(N/N=C/c1cc(Cl)c(O)c(Cl)c1)c1cc2c(ccc3ccccc32)o1	KCNK3 inh -11, KCNQ1 block 12 (no result: Cl transport mod) | KCNK3 confirm 101 | KCNK3 uninduced 0.15
N#C/C(=C\c1ccc(OCc2ccccc2)cc1)C(N)=O	none
CCCOC(=O)c1ccc(NC(=O)CSC2=Nc3ccccc3C3CC=NN23)cc1 (stereo not drawn)	KCNK9 inh -7, KCNK3 inh -9 | KCNK3 confirm 110 | KCNK3 uninduced inactive
O=C(Nc1ccccc1)c1sccc1Oc1ccc([N+](=O)[O-])cc1F	KCNK3 inh -8.97 (no result: Cl transport mod) | KCNK3 confirm 112.7 | KCNK3 uninduced inactive
CCOCC(=O)Nc1ccccc1C(=O)OCC	none
COc1ccccc1N1CCN(C2CCCN(C(=O)c3ccoc3C)C2)CC1 (stereo not drawn)	none (no result: Cl transport mod)
CC1CCCC(C)N1C(=O)CSc1nnc(-c2c[nH]c3ccccc23)o1 (stereo not drawn)	none (no result: Cl transport mod)
CC(C)(C)n1cnc2cc(NC(=O)c3ccc(Cl)cc3)ccc21	none (no result: Cl transport mod)
CCCn1nc(C(=O)NCC2COc3ccccc3O2)c2ccccc2c1=O (stereo not drawn)	none (no result: KCNK9 inh, Cl transport mod, KCNQ1 act, KCNQ1 block, hERG protect)
O=C(Nc1cccc(/C=C/c2ccccn2)c1)c1cc(Cl)ccn1	KCNK3 inh -9.4 (no result: Cl transport mod) | KCNK3 confirm 109 | KCNK3 uninduced inactive
COC(=O)c1ccc(N2CCCCC2)c(NS(=O)(=O)c2ccc(C)cc2)c1	none (no result: Cl transport mod)
CCn1nnc(NC(=O)COc2ccc(C3CCCCC3)cc2)n1	KCNK3 inh -9.65 | KCNK3 confirm 94.3 | KCNK3 uninduced 0.16
CCCCN1C(=O)/C(=C/C=C2\SCCN2C)SC1=S	none
CC(C)=CCc1c(O)ccc2c1OC(c1ccc(O)c(O)c1)CC2=O (stereo not drawn)	KCNK9 inh -6.6, KCNK3 inh -12 | KCNK3 confirm 138 | KCNK3 uninduced 0.12
CCOc1ccc([N+](=O)[O-])c(N)c1	none
Cc1ccc(C)c(N2CCN(S(=O)(=O)c3ccc4c(c3)NC(=O)CS4)CC2)c1	KCNK3 inh -9.4 (no result: Cl transport mod) | KCNK3 confirm 85 | KCNK3 uninduced inactive
Cc1cccc(C(=O)Nc2cc(NC(=O)c3cccs3)ccc2C)c1	KCNK3 inh -9.7 (no result: Cl transport mod) | KCNK3 confirm 112 | KCNK3 uninduced inactive
Cc1ccc(C(=O)OCCOc2cccc(Cl)c2)cc1S(=O)(=O)N1CCOCC1	KCNK3 inh -11.8 (no result: Cl transport mod) | KCNK3 confirm 93.7 | KCNK3 uninduced 0.148
CCC(=O)Nc1nnc(S(=O)(=O)N(C)c2cc(C)cc(C)c2)s1	none (no result: Cl transport mod)
C/C(=N\Nc1cc(C)nc(-c2ccccc2O)n1)c1ccccc1O	KCNK3 inh -9.1, KCNQ1 block 10 | KCNK3 confirm 106 | KCNK3 uninduced inactive
CCC/C(O)=C1\C(=O)CCCC1=NCCc1ccc(OCC)c(OCC)c1	KCNK3 inh -9.2 | KCNK3 confirm 117 | KCNK3 uninduced inactive
COc1ccc(CCNC(=S)NCCc2c[nH]c3ccccc23)cc1	none
Cc1sc2ncnc(N3CCC(C(=O)Nc4ccc(Br)cc4Br)CC3)c2c1C	KCNK3 inh -8.8 (no result: Cl transport mod) | KCNK3 confirm 113 | KCNK3 uninduced inactive
C=CCn1c(SCc2csc(C)n2)nc2sc3c(c2c1=O)CCCC3	KCNK3 inh -8.9 (no result: Cl transport mod) | KCNK3 confirm 122 | KCNK3 uninduced 0.14
CC(Oc1ccc(Br)cc1)C(=O)Nc1nc(-c2ccccn2)cs1 (stereo not drawn)	none (no result: Cl transport mod)
COc1cc(-c2n[nH]c(=S)n2C(C)c2ccccc2)cc(OC)c1OC (stereo not drawn)	none (no result: Cl transport mod)
Cc1[nH]n(-c2ccccc2)c(=O)c1C=Nc1cnc2ccccc2c1	none
N#C/C(=C\Nc1ccccc1SC(F)(F)F)c1nc(-c2ccc(Cl)cc2)cs1	none
C/C(=N\Nc1nc(N2CCCCC2)nc(N2CCOCC2)n1)c1ccccc1O	KCNK3 inh -9.1 | KCNK3 confirm 104 | KCNK3 uninduced inactive
CCC(C)Oc1cccc(C(=O)Nc2ccccc2N2CCOCC2)c1 (stereo not drawn)	KCNK3 inh -9.8 | KCNK3 confirm 125 | KCNK3 uninduced 0.15
COc1ccc(C(=O)Nc2ccnn2C2CCN(C(C)CSC)CC2)cc1 (stereo not drawn)	none (no result: Cl transport mod)
CCOC(=O)c1cc(CC)sc1N1C(=O)CC(Sc2ccccc2C(=O)O)C1=O (stereo not drawn)	none
Cc1cccc(NC(=O)CSCC(=O)Nc2ccccc2N2CCCC2)c1	KCNK3 inh -9.6 (no result: Cl transport mod) | KCNK3 confirm 87 | KCNK3 uninduced inactive
CN(CC(=O)Nc1cccc(S(=O)(=O)N2CCCC2)c1)CC(=O)Nc1ccc(Cl)c(C(F)(F)F)c1	KCNK3 inh -11 (no result: Cl transport mod) | KCNK3 confirm 128 | KCNK3 uninduced 0.14
CCCOc1cccc(-c2nnc(NC(=O)c3ccco3)s2)c1	none (no result: Cl transport mod)
COCCNC(=O)c1ccccc1NC(=O)c1cc(OC)cc(OC)c1	none
CC(C)(C)NC(=O)c1cc(NC(=O)c2cccs2)cc(NC(=O)c2cccs2)c1	KCNK9 inh -7.2, KCNK3 inh -11 (no result: Cl transport mod) | KCNK3 confirm 100 | KCNK3 uninduced inactive
CC(=O)Nc1ccccc1OCCOc1ccc(Br)cc1	KCNK3 inh -12 | KCNK3 confirm 99 | KCNK3 uninduced inactive
CCN(CC)S(=O)(=O)c1ccc(Br)c(OC)c1	none (no result: Cl transport mod)
COc1cc(OC)c(OC)cc1/C=C1\CC(C)C/C(=C\c2cc(OC)c(OC)cc2OC)C1=O (stereo not drawn)	KCNK3 inh -14, KCNQ1 block 8 (no result: Cl transport mod) | KCNK3 confirm 154 | KCNK3 uninduced 0.066
C=C(C)COc1ccc(-c2[nH]ncc2-c2ccccc2OC)c(O)c1	KCNK3 inh -9 (no result: Cl transport mod) | KCNK3 confirm 96 | KCNK3 uninduced inactive
O=C(CN1C(=O)C(=O)N(Cc2ccccc2)C1=O)Nc1ccc(OC(F)F)cc1	none (no result: KCNK9 inh, Cl transport mod, KCNQ1 act, KCNQ1 block, hERG protect)
CSc1ccc(CN(C)Cc2nc3cc(C(F)(F)F)ccc3c(=O)[nH]2)cc1	none
Cc1cc(NC(=O)c2cc(C(C)C)on2)nn1Cc1ccc(Cl)cc1	KCNK3 inh -9.5 | KCNK3 confirm 105 | KCNK3 uninduced inactive
Cc1cccc(CSC2=NCCN2S(=O)(=O)c2ccc(F)cc2)c1	KCNK3 inh -8.9 (no result: Cl transport mod) | KCNK3 confirm 105 | KCNK3 uninduced inactive
O=C(CC(c1ccccc1)c1ccccc1O)NCc1ccccc1 (stereo not drawn)	KCNK3 inh -8.8 | KCNK3 confirm 95 | KCNK3 uninduced inactive
COc1cc(OC)cc(C(=O)N[C@H](C(=O)NCCc2ccc(S(N)(=O)=O)cc2)C(C)C)c1	none (no result: Cl transport mod)

Screening results from PubChem BioAssay.
